Reference: ChEMBL document CHEMBL1142735, “Discovery of a new series of centrally active tricyclic isoxazoles combining serotonin (5-HT) reuptake inhibition with alpha2-adrenoceptor blocking activity” (J Med Chem, 2005)

What was measured:
Rattus norvegicus [1] = test: Effective dose for PCA-induced 5-HT depletion was determined by subcutaneous administration; format: functional; conditions: sc
How it was run: (§1)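 Male Wiga Wistar rats (200 g, n=6 per condition) dosed sc or po (10 mL/kg). At 4 h, frontal cortex removed and extracted with perchloric acid/metabisulfite; 5-HT measured by HPLC-electrochemical detection against a standard curve with dihydroxybenzylamine internal standard. Effect scaled between pCA+vehicle and vehicle+vehicle controls; ED50 from sigmoidal fit.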

Rattus norvegicus [2] = test: Effective dose for PCA-induced 5-HT depletion was determined by oral administration; format: functional; how it was run: as §1
Histamine H1 receptor = Histamine H1 receptor (Homo sapiens, UniProt P35367); test: Inhibition of [3H]pyrilamine binding to Histamine H1 receptor
How it was run: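 Radioligand competition on membranes from a cell line transfected with the human target, incubated under optimized conditions. Stopped by rapid filtration. Ki by Cheng-Prusoff.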

[3] = molecular target: 5-hydroxytryptamine receptor 2A (Homo sapiens, UniProt P28223); test: Inhibition of [125I]- R91150 binding to 5-hydroxytryptamine 2A receptor
How it was run: (§2)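 Radioligand competition binding on membranes from cell lines carrying the human target, incubated with the labelled ligand under optimized conditions. Separation by filtration, except α1A and D3, which used scintillation proximity assay.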

[4] = molecular target: T1, 5-hydroxytryptamine receptor 2C (Homo sapiens, UniProt P28335); test: Inhibition of [3H]- mesulergine binding to 5-hydroxytryptamine 2C receptor; how it was run: as §2
T1 sequence (P28335 whole entry): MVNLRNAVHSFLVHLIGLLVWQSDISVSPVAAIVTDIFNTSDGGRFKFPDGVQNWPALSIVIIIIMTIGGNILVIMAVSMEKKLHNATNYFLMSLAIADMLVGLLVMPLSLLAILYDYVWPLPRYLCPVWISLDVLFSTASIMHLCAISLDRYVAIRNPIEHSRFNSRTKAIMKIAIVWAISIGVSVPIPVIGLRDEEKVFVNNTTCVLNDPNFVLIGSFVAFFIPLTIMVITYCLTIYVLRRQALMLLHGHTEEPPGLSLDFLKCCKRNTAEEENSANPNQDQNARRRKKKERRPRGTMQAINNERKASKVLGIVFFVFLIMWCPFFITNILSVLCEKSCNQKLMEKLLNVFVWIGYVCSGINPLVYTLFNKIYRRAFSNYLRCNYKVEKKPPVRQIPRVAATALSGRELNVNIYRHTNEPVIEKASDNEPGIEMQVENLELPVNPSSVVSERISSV

[5] = molecular target: Sodium-dependent dopamine transporter (Rattus norvegicus, UniProt P23977); test: Inhibition of [3H]WIN-35428 binding to Dopamine transporter of rat striatum; format: tissue-based
How it was run: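 Competition binding using rat striatum membranes incubated with the radioligand under optimized conditions, separated by filtration.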

Rattus norvegicus [6] = test: Effective dose concentration for antagonism ofpCA-Induced excitation was determined by subcutaneous administration; format: functional; conditions: sc
How it was run: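 Male Wistar rats (200-250 g), fasted overnight, given test compound or solvent sc before challenge. Loss of righting induced by medetomidine 0.10 mg/kg iv; reversal means no loss of righting. Excitation induced by pCA 5 mg/10 mL/kg sc and scored 0-3 over 15 min starting 45 min after pCA; inhibition means score <2.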

D(4) dopamine receptor = molecular target: T2, D(4) dopamine receptor (Homo sapiens, UniProt P21917); test: Inhibition of [3H]spiperone binding to Dopamine receptor D4; how it was run: as §2
T2 sequence (P21917 whole entry): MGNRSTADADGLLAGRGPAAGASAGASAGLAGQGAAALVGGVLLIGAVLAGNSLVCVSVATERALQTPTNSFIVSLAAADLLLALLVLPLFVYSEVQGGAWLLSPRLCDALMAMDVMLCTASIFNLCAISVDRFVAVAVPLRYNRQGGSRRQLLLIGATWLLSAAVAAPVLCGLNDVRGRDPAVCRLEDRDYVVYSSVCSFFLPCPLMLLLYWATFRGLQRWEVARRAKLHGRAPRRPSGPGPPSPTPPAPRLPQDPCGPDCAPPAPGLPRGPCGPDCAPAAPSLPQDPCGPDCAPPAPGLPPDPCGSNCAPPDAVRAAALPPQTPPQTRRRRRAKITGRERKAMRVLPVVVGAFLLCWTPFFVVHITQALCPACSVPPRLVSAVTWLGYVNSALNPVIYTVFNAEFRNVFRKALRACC

[7] = molecular target: Norepinephrine transporter (Rattus norvegicus, UniProt Q9WTR4); test: Inhibition of [3H]-nisoxetine binding to Norepinephrine transporter from rat cortex
How it was run: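 Radioligand competition on rat cortex membranes, incubated under optimized conditions. Stopped by rapid filtration. Ki by Cheng-Prusoff.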

D(2) dopamine receptor = D(2) dopamine receptor (Homo sapiens, UniProt P14416); test: Inhibition of [3H]spiperone binding to Dopamine receptor D2; how it was run: as §2
[8] = molecular target: T3, 5-hydroxytryptamine receptor 1A (Homo sapiens, UniProt P08908); test: Inhibition of [3H]8-OH-DPAT binding to 5-hydroxytryptamine 1A receptor; how it was run: as §2
T3 sequence (P08908 whole entry): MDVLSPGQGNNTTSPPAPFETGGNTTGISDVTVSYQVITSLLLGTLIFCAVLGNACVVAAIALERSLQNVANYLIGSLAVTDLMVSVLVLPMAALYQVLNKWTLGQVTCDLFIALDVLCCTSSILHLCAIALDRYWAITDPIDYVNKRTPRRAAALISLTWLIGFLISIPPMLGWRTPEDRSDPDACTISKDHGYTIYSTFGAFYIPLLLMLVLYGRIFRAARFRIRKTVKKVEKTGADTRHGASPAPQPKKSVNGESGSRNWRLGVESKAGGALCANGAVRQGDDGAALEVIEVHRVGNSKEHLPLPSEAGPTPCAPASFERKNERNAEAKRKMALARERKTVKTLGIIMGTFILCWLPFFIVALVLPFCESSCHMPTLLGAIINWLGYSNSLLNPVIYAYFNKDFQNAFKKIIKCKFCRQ

D(3) dopamine receptor = D(3) dopamine receptor (Homo sapiens, UniProt P35462); test: Inhibition of [125I]-iodosulpiride binding to Dopamine receptor D3
How it was run: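 Radioligand competition using membranes from a cell line transfected with human D3 receptor, incubated under optimized conditions. Bound ligand read by scintillation proximity assay rather than filtration. Ki by Cheng-Prusoff.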

[9] = molecular target: 5-hydroxytryptamine receptor 7 (Homo sapiens, UniProt P34969); test: Inhibition of [3H]5-HT binding to 5-hydroxytryptamine 7 receptor; how it was run: as §2
Rattus norvegicus [10] = test: Effective dose for antagonism ofpCA-Induced excitation was determined by oral administration; format: functional
How it was run: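 Oral pretreatment of overnight-fasted male Wistar rats (200-250 g), then medetomidine 0.10 mg/kg iv (reversal means no loss of righting) or pCA 5 mg/kg sc (excitation scored 0-3 over 15 min from 45 min after pCA; inhibition means score <2). Doses taken from a geometric series.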

D(2) dopamine receptor, sequence (P14416 whole entry): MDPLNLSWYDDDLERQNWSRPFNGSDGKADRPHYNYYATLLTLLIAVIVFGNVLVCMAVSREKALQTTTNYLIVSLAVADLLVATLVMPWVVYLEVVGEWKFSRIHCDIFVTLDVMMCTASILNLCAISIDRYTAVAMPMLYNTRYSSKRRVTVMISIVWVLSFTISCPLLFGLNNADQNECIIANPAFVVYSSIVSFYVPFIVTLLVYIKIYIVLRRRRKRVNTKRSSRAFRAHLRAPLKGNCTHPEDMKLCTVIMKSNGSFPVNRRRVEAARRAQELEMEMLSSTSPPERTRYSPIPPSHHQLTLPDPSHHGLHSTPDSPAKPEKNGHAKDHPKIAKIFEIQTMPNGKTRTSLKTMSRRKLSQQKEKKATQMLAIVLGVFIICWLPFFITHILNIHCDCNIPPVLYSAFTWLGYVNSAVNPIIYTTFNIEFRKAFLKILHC
5-hydroxytryptamine receptor 2A, sequence (P28223 whole entry): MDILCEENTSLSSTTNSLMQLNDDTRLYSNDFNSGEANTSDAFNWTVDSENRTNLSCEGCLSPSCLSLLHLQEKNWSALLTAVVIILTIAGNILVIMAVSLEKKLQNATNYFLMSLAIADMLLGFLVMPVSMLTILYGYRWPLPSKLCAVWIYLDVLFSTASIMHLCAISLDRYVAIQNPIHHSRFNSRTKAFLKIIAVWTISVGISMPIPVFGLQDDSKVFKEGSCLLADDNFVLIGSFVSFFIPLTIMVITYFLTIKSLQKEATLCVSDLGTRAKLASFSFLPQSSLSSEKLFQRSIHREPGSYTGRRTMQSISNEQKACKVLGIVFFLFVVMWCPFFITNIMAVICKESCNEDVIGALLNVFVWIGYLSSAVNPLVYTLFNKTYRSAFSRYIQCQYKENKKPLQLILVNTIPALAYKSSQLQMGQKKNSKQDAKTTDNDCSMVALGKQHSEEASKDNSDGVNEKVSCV
Sodium-dependent dopamine transporter, sequence (P23977 whole entry): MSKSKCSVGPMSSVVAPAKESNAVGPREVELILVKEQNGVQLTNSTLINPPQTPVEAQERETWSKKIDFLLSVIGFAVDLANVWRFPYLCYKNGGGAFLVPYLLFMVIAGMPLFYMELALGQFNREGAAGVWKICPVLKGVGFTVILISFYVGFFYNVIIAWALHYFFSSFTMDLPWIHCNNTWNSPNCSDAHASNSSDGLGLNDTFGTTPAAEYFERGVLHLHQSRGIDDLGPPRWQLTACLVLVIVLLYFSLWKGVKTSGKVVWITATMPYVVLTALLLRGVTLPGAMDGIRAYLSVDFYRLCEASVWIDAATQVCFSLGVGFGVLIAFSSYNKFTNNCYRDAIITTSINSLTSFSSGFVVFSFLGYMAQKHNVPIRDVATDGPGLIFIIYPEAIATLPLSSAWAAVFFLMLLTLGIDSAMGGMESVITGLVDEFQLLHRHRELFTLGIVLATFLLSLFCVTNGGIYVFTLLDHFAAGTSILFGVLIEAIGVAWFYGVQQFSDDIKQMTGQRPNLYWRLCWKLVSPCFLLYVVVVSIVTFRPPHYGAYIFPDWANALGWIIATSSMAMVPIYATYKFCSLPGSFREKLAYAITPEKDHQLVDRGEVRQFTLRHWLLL
Histamine H1 receptor, sequence (P35367 whole entry): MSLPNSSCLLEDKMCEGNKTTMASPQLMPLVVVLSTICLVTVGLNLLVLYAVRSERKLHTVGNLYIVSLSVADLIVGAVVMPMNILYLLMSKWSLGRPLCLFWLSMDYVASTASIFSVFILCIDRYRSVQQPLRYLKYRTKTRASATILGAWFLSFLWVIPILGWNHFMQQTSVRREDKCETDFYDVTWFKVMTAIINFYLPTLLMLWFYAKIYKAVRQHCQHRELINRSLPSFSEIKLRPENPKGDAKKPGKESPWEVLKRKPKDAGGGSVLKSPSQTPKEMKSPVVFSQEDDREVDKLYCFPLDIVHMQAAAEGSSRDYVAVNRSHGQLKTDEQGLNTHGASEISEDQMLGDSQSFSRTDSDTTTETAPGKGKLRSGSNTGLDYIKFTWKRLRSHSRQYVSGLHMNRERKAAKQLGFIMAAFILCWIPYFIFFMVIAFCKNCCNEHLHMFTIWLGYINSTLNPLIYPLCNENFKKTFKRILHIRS
Norepinephrine transporter, sequence (Q9WTR4 whole entry): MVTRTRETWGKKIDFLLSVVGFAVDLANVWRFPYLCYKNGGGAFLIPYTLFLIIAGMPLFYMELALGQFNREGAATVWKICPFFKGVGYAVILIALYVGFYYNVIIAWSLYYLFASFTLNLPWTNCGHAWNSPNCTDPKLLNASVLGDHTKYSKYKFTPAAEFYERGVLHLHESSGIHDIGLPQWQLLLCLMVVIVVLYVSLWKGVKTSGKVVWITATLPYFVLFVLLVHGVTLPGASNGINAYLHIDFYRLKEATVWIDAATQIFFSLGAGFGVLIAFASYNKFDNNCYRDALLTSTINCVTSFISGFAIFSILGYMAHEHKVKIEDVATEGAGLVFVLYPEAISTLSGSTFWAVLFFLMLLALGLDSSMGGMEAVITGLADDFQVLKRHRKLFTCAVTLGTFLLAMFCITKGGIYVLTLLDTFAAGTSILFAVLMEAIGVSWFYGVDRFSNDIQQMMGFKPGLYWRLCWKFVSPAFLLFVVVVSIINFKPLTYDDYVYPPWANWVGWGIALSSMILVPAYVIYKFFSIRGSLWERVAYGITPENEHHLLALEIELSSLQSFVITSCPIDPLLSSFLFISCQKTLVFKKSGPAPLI
D(3) dopamine receptor, sequence (P35462 whole entry): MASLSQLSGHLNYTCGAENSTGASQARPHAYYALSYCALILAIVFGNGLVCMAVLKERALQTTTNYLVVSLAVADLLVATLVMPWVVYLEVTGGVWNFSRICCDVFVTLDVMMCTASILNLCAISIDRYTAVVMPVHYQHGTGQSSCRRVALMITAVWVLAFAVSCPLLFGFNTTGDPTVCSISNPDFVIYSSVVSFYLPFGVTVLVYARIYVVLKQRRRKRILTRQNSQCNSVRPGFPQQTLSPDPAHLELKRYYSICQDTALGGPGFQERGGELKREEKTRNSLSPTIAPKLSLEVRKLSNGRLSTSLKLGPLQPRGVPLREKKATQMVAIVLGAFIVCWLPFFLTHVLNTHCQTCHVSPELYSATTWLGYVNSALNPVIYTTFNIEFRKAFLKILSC
5-hydroxytryptamine receptor 7, sequence (P34969 whole entry): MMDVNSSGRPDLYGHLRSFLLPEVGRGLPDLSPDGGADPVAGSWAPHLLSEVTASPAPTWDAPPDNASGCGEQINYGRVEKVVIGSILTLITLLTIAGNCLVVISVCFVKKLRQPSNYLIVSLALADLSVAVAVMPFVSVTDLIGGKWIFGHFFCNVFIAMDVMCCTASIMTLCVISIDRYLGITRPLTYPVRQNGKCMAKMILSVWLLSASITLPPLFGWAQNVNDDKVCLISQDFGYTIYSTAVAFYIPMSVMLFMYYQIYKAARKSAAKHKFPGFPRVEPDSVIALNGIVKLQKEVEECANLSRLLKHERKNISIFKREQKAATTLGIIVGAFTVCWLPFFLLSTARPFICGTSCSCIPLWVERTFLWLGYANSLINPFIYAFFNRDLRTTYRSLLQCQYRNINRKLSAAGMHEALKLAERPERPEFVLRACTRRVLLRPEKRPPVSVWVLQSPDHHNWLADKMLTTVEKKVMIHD

Structure (SMILES)	ED50 (Rattus norvegicus [1]) [mg/kg]	ED50 (Rattus norvegicus [2]) [mg/kg]	Ki (Histamine H1 receptor) [nM]	Ki [3] [nM]	Ki [4] [nM]	Ki [5] [nM]	ED50 (Rattus norvegicus [6]) [mg/kg]	Ki (D(4) dopamine receptor) [nM]	Ki [7] [nM]	Ki (D(2) dopamine receptor) [nM]	Ki [8] [nM]	Ki (D(3) dopamine receptor) [nM]	Ki [9] [nM]	ED50 (Rattus norvegicus [10]) [mg/kg]
COc1cc2c(cc1OC)C1=NO[C@@H](CN3CCN(C/C=C/c4ccccc4)CC3)[C@@H]1CO2	0.17	1.1	> 1000	> 1000	> 1000	515	0.39	> 1000	132	959	> 1000	270	> 1000	5
COc1cc2c(cc1OC)C1=NO[C@@H](CN3CCN(C/C=C(\C)c4ccccc4)CC3)[C@@H]1CO2	0.24	3.5	> 1000	> 1000	> 1000	368	0.5	> 1000	220	> 1000	> 1000	611	> 1000	≥ 2.5
COc1cc2c(cc1OC)C1=NO[C@@H](CN3CCN(C/C(C)=C/c4ccccc4)CC3)[C@@H]1CO2	0.33	3.8	113	> 1000	> 1000	> 1000	–	> 1000	177	230	475	433	> 1000	–
COc1cc2c(cc1OC)C1=NO[C@@H](CN3CCN(Cc4ccc5ccccc5c4)CC3)[C@@H]1CO2	0.25	2.6	460	> 1000	> 1000	246	0.08	> 1000	33	> 1000	> 1000	107	> 1000	5
